Assay results taken from article PMC4410974 (Clinical cancer research : an official journal of the …, 2012).

Experiments:
[1] = Tumor response by RECIST 1.0; format: in vivo, human
[2] = oral multiple dosing; ref [17]–[19]; cited from earlier work
[3] = Adverse events; format: in vivo, human
[4] = tested on: p70S6 kinase phosphorylation at Thr389; assay: p70S6K phosphorylation at Thr389 in peripheral blood lymphocytes; format: in vivo, human
Procedure, shortened: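 Sirolimus-alone study only, oral weekly dosing. Blood drawn before dosing at baseline, week 1 day 2 and day 4, week 2 day 1, week 5 day 1. CD3+ cells enriched after density centrifugation, cryopreserved, then given medium or PMA (0.5 µg/ml) plus ionomycin (0.025 µg/ml), 1 hr, 37 °C. Western blot for phospho-Thr389 and total p70S6K, densitometry, cohort means, paired t-test. Indirect response model with rebound (kin, kout; baseline 100%), FOCE with interaction.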

[5] = three studies collectively, 138 subjects
[6] = indirect response model with rebound

## CO[C@H]1C[C@@H]2CC[C@@H](C)[C@@](O)(O2)C(=O)C(=O)N2CCCC[C@H]2C(=O)O[C@H]([C@H](C)C[C@@H]2CC[C@@H](O)[C@H](OC)C2)CC(=O)[C@H](C)/C=C(\C)[C@@H](O)[C@@H](OC)C(=O)[C@H](C)C[C@H](C)/C=C/C=C/C=C/1C [Sirolimus]
[1]; collective studies, patient with epithelioid hemangioendothelioma with hepatic metastases
  Partial response: One partial response
[1]; per study
  Stable disease, number of subjects: 16
  Stable disease, percent of subjects: 40%
[2]
  volume of distribution: 12 L/kg
[3]; Sirolimus Alone 10mg
  Altered taste (adverse event): 1
  Anemia (adverse event): 3
  Anorexia (adverse event): 1
  Diarrhea (adverse event): 1
  Elevated Transaminases (adverse event): 1
  Fatigue (adverse event): 2
  Hyperlipidemia (adverse event): 2
  Infection (adverse event): 1
  Lymphopenia (adverse event): 3
  Lymphopenia, grade 3 or 4: 2
  Mucocutaneous dryness (adverse event): 1
  Mucositis (adverse event): 2
  Nausea (adverse event): 3
  Paresthesia (adverse event): 1
  Rash (adverse event): 1
  Vomiting (adverse event): 2
[3]; Sirolimus Alone 20mg
  Altered taste (adverse event): 1
  Anemia (adverse event): 5
  Anorexia (adverse event): 1
  Decreased platelets (adverse event): 1
  Diarrhea (adverse event): 5
  Dyspnea (adverse event): 1
  Elevated Transaminases (adverse event): 4
  Fatigue (adverse event): 4
  Hyperglycemia (adverse event): 6
  Hyperlipidemia (adverse event): 4
  Hypoxia (adverse event): 2
  Infection (adverse event): 1(1)
  Infection, grade 3 or 4: 1(1)
  Lymphopenia (adverse event): 4
  Lymphopenia, grade 3 or 4: 1
  Mucositis (adverse event): 1
  Nausea (adverse event): 2
  Pneumonia (adverse event): 2(2)
  Pneumonia, grade 3 or 4: 2(2)
[3]; Sirolimus Alone 30mg
  Anemia (adverse event): 3
  Anorexia (adverse event): 1(1)
  Anorexia, grade 3 or 4: 1(1)
  Decreased platelets (adverse event): 1
  Diarrhea (adverse event): 2
  Elevated Transaminases (adverse event): 2
  Fatigue (adverse event): 1
  Fever (adverse event): 2
  Hyperglycemia (adverse event): 6
  Hyperlipidemia (adverse event): 3
  Hyperlipidemia, grade 3 or 4: 1
  Hypertension (adverse event): 1
  Infection (adverse event): 1(1)
  Infection, grade 3 or 4: 1(1)
  Lymphopenia (adverse event): 3
  Lymphopenia, grade 3 or 4: 1
  Mucocutaneous dryness (adverse event): 1
  Nausea (adverse event): 4
  Nausea, grade 3 or 4: 1
  Pneumonia (adverse event): 1
  Rash (adverse event): 1
  Vomiting (adverse event): 2
[3]; Sirolimus Alone 30mg (4h)
  Decreased platelets (adverse event): 1
  Diarrhea (adverse event): 4
  Elevated Transaminases (adverse event): 1
  Fatigue (adverse event): 1
  Hyperglycemia (adverse event): 1
  Leukopenia (adverse event): 2
  Nausea (adverse event): 2
  Vomiting (adverse event): 2
[3]; Sirolimus Alone 30mg (24h)
  Diarrhea (adverse event): 2
  Infection (adverse event): 1(1)
  Infection, grade 3 or 4: 1(1)
  Mucositis (adverse event): 1
  Nausea (adverse event): 1
  Rash (adverse event): 1
[3]; Sirolimus Alone 45mg (24h)
  Anorexia (adverse event): 1
  Diarrhea (adverse event): 3
  Diarrhea, grade 3 or 4: 1
  Hyperglycemia (adverse event): 1
  Mood Alteration (adverse event): 1
  Nausea (adverse event): 2
  Vomiting (adverse event): 4
[3]; Sirolimus Alone 60mg
  Anorexia (adverse event): 3
  Decreased platelets (adverse event): 1
  Diarrhea (adverse event): 6
  Diarrhea, grade 3 or 4: 1
  Elevated Transaminases (adverse event): 1
  Fatigue (adverse event): 5
  Fever (adverse event): 1
  Hyperglycemia (adverse event): 4
  Hyperlipidemia (adverse event): 6
  Hyperlipidemia, grade 3 or 4: 1
  Infection (adverse event): 1
  Lymphopenia (adverse event): 3
  Nausea (adverse event): 6
  Rash (adverse event): 1
  Vomiting (adverse event): 5
  Weight Loss (adverse event): 4
[3]; Total (n=138)
  Altered taste (adverse event): 5
  Anemia (adverse event): 46
  Anemia, grade 3 or 4: 5
  Anorexia (adverse event): 32
  Anorexia, grade 3 or 4: 1
  Decreased platelets (adverse event): 22
  Diarrhea (adverse event): 58
  Diarrhea, grade 3 or 4: 3
  Dyspnea (adverse event): 6
  Dyspnea, grade 3 or 4: 1
  Edema (adverse event): 5
  Edema, grade 3 or 4: 1
  Elevated Creatinine (adverse event): 1
  Elevated Transaminases (adverse event): 23
  Elevated Transaminases, grade 3 or 4: 2
  Epistaxis (adverse event): 1
  Fatigue (adverse event): 46
  Fatigue, grade 3 or 4: 3
  Fever (adverse event): 4
  Hand & Foot Syndrome (adverse event): 2
  Hyperglycemia (adverse event): 72
  Hyperglycemia, grade 3 or 4: 7
  Hyperlipidemia (adverse event): 59
  Hyperlipidemia, grade 3 or 4: 3
  Hypertension (adverse event): 2
  Hypocalcemia (adverse event): 2
  Hypoglycemia (adverse event): 1(1)
  Hypoglycemia, grade 3 or 4: 1(1)
  Hypoxia (adverse event): 2
  Infection (adverse event): 14
  Infection, grade 3 or 4: 4
  Leukopenia (adverse event): 17
  Lymphopenia (adverse event): 56
  Lymphopenia, grade 3 or 4: 14
  Mood Alteration (adverse event): 2
  Mucocutaneous dryness (adverse event): 6
  Mucositis (adverse event): 17
  Myalgia (adverse event): 3
  Nail Changes (adverse event): 1(1)
  Nail Changes, grade 3 or 4: 1(1)
  Nausea (adverse event): 48
  Nausea, grade 3 or 4: 2
  Neutropenia (adverse event): 7
  Paresthesia (adverse event): 2
  Pleural Effusion (adverse event): 1
  Pneumonia (adverse event): 5
  Pneumonia, grade 3 or 4: 4
  Pruritis (adverse event): 6
  Rash (adverse event): 14
  Vomiting (adverse event): 33
  Vomiting, grade 3 or 4: 1
  Weight Loss (adverse event): 15
[3]; [5]
  Hyperglycemia, subjects with toxicity: 52%
  Hyperlipidemia, subjects with toxicity: 43%
  Lymphopenia, subjects with toxicity: 41%
[4]; 10 mg weekly dose, 1 week after the initial dose (data not shown)
  phospho-p70S6K activity: suppressed
[4]; 48 hours after administration, all dose levels, sirolimus alone study, p = 0.006
  phospho-p70S6K in peripheral T cells: inhibition
[4]; [6]
  kout (first-order rate constant for loss of phospho-p70S6K), typical value: 0.05
  krebound, typical value: 11.3 mL/ng
[4]; indirect response model with rebound, baseline phosphorylation 100%
  kin (zero-order rate constant for gain of phospho-p70S6K), typical value: 5.5
[4]; sirolimus alone study
  Rebound effect on phospho-p70S6K (levels exceeded baseline at later time points), subjects: six out of twelve
